{"source": "ChEMBL document CHEMBL1145421", "about": "“Discovery of novel antitumor antimitotic agents that also reverse tumor resistance” (J Med Chem, 2007)", "key": {"HL-60 [1]": {"tested_on": "HL-60", "experiment": "Cell cycle arrest in HL60 cells assessed as accumulation in […] phase at 80 nM", "assay_type": "functional, Homo sapiens", "method_in_brief": "(§1)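 HL-60 cells exposed 24 or 48 h to drug or ethanol vehicle. Nuclei prepared by detergent-trypsin method: citrate/sucrose/DMSO buffer, trypsin, then trypsin inhibitor plus RNase A, then propidium iodide with spermine, 30 min at 4 °C. Filtered, resuspended, DNA content measured by flow cytometry. Percentages given for G0/G1, S and G2/M. Mean ± SEM.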"}, "HL-60 [2]": {"tested_on": "HL-60", "experiment": "Cell cycle arrest in HL60 cells assessed as accumulation in S phase at 80 nM", "assay_type": "functional, Homo sapiens", "method_in_brief": "as §1"}, "[3]": {"experiment": "Growth inhibition of Pgp deficient MCF7/VP cells expressing MRP1", "assay_type": "functional, cell-based", "conditions": "Homo sapiens", "method_in_brief": "(§2)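 NCI/ADR (Pgp-overexpressing) or MCF-7/VP (MRP1-expressing, Pgp-negative) cells were seeded at about 15% confluency and allowed to attach for 24 h. They were then exposed for 48 h to varying compound concentrations, limited by solubility, without added vinca drug. Survival was read by sulforhodamine B binding against ethanol solvent controls. Each value is the mean of three equally treated wells.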"}, "[4]": {"experiment": "Growth inhibition of NCI/ADR cells expressing Pgp/MRP1", "assay_type": "functional, cell-based", "conditions": "Homo sapiens, NCI/ADR-RES", "method_in_brief": "as §2"}, "A10": {"tested_on": "A10", "experiment": "Induction of microtubule loss in rat A10 cells at 5 uM after 24 hrs", "assay_type": "functional, cell-based"}, "MCF7 [5]": {"tested_on": "MCF7", "experiment": "Growth inhibition of Pgp deficient MCF7 cells expressing MRP1", "assay_type": "functional, cell-based", "conditions": "Homo sapiens", "method_in_brief": "as §2"}, "HL-60 [6]": {"tested_on": "HL-60", "experiment": "Cell cycle arrest in HL60 cells assessed as accumulation in G0/G1 phase at 80 nM", "assay_type": "functional, Homo sapiens", "method_in_brief": "as §1"}, "HL-60 [7]": {"tested_on": "HL-60", "experiment": "Cell cycle arrest in HL60 cells assessed as accumulation in […] phase at 600 nM", "assay_type": "functional, Homo sapiens", "method_in_brief": "as §1"}, "HL-60 [8]": {"tested_on": "HL-60", "experiment": "Cell cycle arrest in HL60 cells assessed as accumulation in G0/G1 phase at 600 nM", "assay_type": "functional, Homo sapiens", "method_in_brief": "as §1"}, "HL-60 [9]": {"tested_on": "HL-60", "experiment": "Cell cycle arrest in HL60 cells assessed as accumulation in S phase at 600 nM", "assay_type": "functional, Homo sapiens", "method_in_brief": "as §1"}, "HL-60 [10]": {"tested_on": "HL-60", "experiment": "Cell cycle arrest in HL60 cells assessed as accumulation in G0/G1 phase at 200 nM", "assay_type": "functional, Homo sapiens", "method_in_brief": "as §1"}, "HL-60 [11]": {"tested_on": "HL-60", "experiment": "Cell cycle arrest in HL60 cells assessed as accumulation in […] phase at 200 nM", "assay_type": "functional, Homo sapiens", "method_in_brief": "as §1"}, "HL-60 [12]": {"tested_on": "HL-60", "experiment": "Cell cycle arrest in HL60 cells assessed as accumulation in S phase at 200 nM", "assay_type": "functional, Homo sapiens", "method_in_brief": "as §1"}, "MCF7 [13]": {"tested_on": "MCF7", "experiment": "Cytotoxicity against human MCF7 cells after 48 hrs by SRB binding assay", "assay_type": "functional, cell-based", "conditions": "MCF7, 48 h", "method_in_brief": "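Drug-sensitive MCF-7 cells seeded at ~15% confluency and allowed 24 h recovery. Exposed 48 h to graded concentrations. Survival measured by SRB binding as % decrease versus ethanol-vehicle controls, mean of triplicate wells.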"}, "[14]": {"experiment": "Cytotoxicity against Pgp overexpressing human NCI/ADR cells after 48 hrs by SRB binding assay", "assay_type": "functional, cell-based", "conditions": "NCI/ADR-RES", "method_in_brief": "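NCI/ADR (Pgp-overexpressing) cells seeded at ~15% confluency and allowed 24 h to attach. Exposed 48 h to graded concentrations, as solubility allowed, without vinblastine. Survival measured by sulforhodamine B binding as % decrease in SRB binding versus ethanol-vehicle controls, mean of three wells per condition.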"}, "[15]": {"experiment": "Cytotoxicity against human T24 cells after 48 hrs by SRB binding assay", "assay_type": "cell-based", "conditions": "T-24, 48 h"}, "[16]": {"experiment": "Cytotoxicity against MRP1 overexpressing human MCF7/VP cells after 48 hrs by SRB binding assay", "assay_type": "functional, cell-based", "method_in_brief": "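MCF-7/VP (MRP1-expressing, Pgp-negative) cells seeded at ~15% confluency and allowed 24 h to attach. Exposed 48 h to graded concentrations without vincristine. Survival measured by SRB binding versus ethanol controls.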"}}, "note": "Calls of active or inactive are those of the source. The calls are words filed in the database; no cut-off is given here.", "data": [{"smiles": "CC[C@]1(O)C[C@@H]2CN(CCc3c([nH]c4ccccc34)[C@@](C(=O)OC)(c3cc4c(cc3OC)N(C)[C@H]3[C@@](O)(C(=O)OC)[C@H](OC(C)=O)[C@]5(CC)C=CCN6CC[C@]43[C@@H]65)C2)C1", "note": "[VINBLASTINE]", "values": [{"measurement": "Activity", "setting": "HL-60 [1]", "value": 10.1, "unit": "%"}, {"measurement": "Activity", "setting": "HL-60 [2]", "value": 6.6, "unit": "%"}, {"measurement": "IC50", "setting": "[3]", "value": 3, "unit": "nM"}, {"measurement": "IC50", "setting": "[4]", "value": "> 375", "unit": "nM"}, {"measurement": "Activity", "setting": "A10", "value": "Active"}, {"measurement": "IC50", "setting": "MCF7 [5]", "value": 2.8, "unit": "nM"}, {"measurement": "Activity", "setting": "HL-60 [6]", "value": 83.3, "unit": "%"}]}, {"smiles": "COc1cc2c(c(OC)c1OC)-c1ccc(OC)c(=O)cc1[C@@H](NC(C)=O)CC2", "note": "[COLCHICINE]", "values": [{"measurement": "Activity", "setting": "HL-60 [7]", "value": 11.9, "unit": "%"}, {"measurement": "Activity", "setting": "HL-60 [8]", "value": 84.1, "unit": "%"}, {"measurement": "Activity", "setting": "HL-60 [9]", "value": 4, "unit": "%"}]}, {"smiles": "CC(=O)O[C@H]1C(=O)[C@@]2(C)[C@H]([C@H](OC(=O)c3ccccc3)[C@]3(O)C[C@H](OC(=O)[C@H](O)[C@@H](NC(=O)c4ccccc4)c4ccccc4)C(C)=C1C3(C)C)[C@]1(OC(C)=O)CO[C@@H]1C[C@@H]2O", "note": "[PACLITAXEL]", "values": [{"measurement": "IC50", "setting": "[3]", "value": 2.8, "unit": "nM"}, {"measurement": "Activity", "setting": "HL-60 [10]", "value": 67.3, "unit": "%"}, {"measurement": "IC50", "setting": "[4]", "value": 2700, "unit": "nM"}, {"measurement": "IC50", "setting": "MCF7 [5]", "value": 2.5, "unit": "nM"}, {"measurement": "Activity", "setting": "HL-60 [11]", "value": 10.5, "unit": "%"}, {"measurement": "Activity", "setting": "HL-60 [12]", "value": 22.2, "unit": "%"}]}, {"smiles": "COc1ccc(CCc2cn(Cc3ccccc3)c3nc(N)nc(C)c23)cc1", "values": [{"measurement": "IC50", "setting": "MCF7 [13]", "value": 13000, "unit": "nM"}, {"measurement": "IC50", "setting": "[14]", "value": 21700, "unit": "nM"}, {"measurement": "IC50", "setting": "[15]", "value": 31700, "unit": "nM"}, {"measurement": "IC50", "setting": "[16]", "value": 22700, "unit": "nM"}]}]}
